Only a sample is shown.
Apaf1 activ: activators of human Apaf-1 apoptosome, primary screen, biochemical, DEVD-Rh110 fluorescence, uHTS. Apaf-1 apoptosome caspase-3 activation; active compounds read low. activity change, negative = activation, % at 20 µM. 0.31% of 330,000 active;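 active = activity change at or below -40% at 20 µM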
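Material: reconstituted apoptosome of Apaf-1, cytochrome c, caspase-9, procaspase-3; times: 30 min preincubation, 50 min reaction, room temperature; measured by: fluorescence, 540 nm emission, 480 nm excitation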
Rh110 act interf: Rh110 fluorescence interference by putative Apaf-1 activators, confirmation, artefact control for Apaf-1 activator project, biochemical, 20 µM; shares compounds with Apaf1 activ; quenched caspase reaction, Ex480/Em540; fluorescence interference (activity change), % at 20 µM, hits read low; 980 tested, under 10 active; AID 504616, 2011;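 active = mean activity change at or below -40% when tested at 20 µM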
Apaf-1 act conf2: Apaf-1 activators, single-dose retest, confirmation, biochemical, fluorescence, DEVD-Rh110, 20 µM; shares compounds with Apaf1 activ; reconstituted apoptosome caspase-3 activity; active compounds read low; activity change, negative = activation, % at 20 µM; 5% of 980 active; AID 504617, 2011;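 active = mean activity change at or below -40%, meaning activation of 40% or more, at 20 µM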
Numbers without * were called inactive; / = no result given.

SMILES	Apaf1 activ	Rh110 act interf	Apaf-1 act conf2
CN(Cc1cnc2nc(N)nc(N)c2n1)c1ccc(C(=O)N[C@@H](CCC(=O)O)C(=O)O)cc1	3	/	/
Cc1cc(C)n(-c2cc(Cl)cc(Cl)c2)c(=O)c1C#N	-403*	12	11
COc1ccccc1C(=O)NC(CCSC)C(=O)N1CCC(Cc2ccccc2)CC1 (stereo unspecified)	44	/	/
CCn1c(SCC(=O)c2ccc(F)cc2)nnc1-c1ccoc1C	-223*	-3	9
CN(CC(=O)Nc1ccccc1N1CCOCC1)CC(=O)Nc1ccc(F)c(F)c1F	-72*	8	12
Cc1ccc(NC2=C/C(=N/S(=O)(=O)c3cccs3)c3ccccc3C2=O)cc1	92	/	/
N#Cc1c(N)n(CCc2ccc(F)cc2)c2nc3ccccc3nc12	82	/	/
COC(=O)CCC(=O)OC1(C)C(=O)C2=CN(CCc3ccccn3)C(c3ccc(OC)cc3)=CC2=C(Br)C1=O (stereo unspecified)	73	/	/
COc1ccccc1-c1nc2n(n1)C(c1cccs1)C(C(=O)Nc1cccnc1)=C(C)N2 (stereo unspecified)	-244*	-5	13
CN1CCN(S(=O)(=O)c2ccc(N3CCN(C(c4ccccc4)c4ccccc4)CC3)nc2)CC1	-78*	-3	11
COc1ccccc1-c1oc2ccccc2c1C#CC1(N)CCCCC1	68	/	/
CCC(C)(C(=O)NC1CCCC1)N(C(=O)c1ccccn1)c1ccc(C)cc1 (stereo unspecified)	-78*	6	14
COc1c(Cl)cc(Cl)cc1C(=O)Nc1ccccc1N1CCN(C(C)=O)CC1	-325*	-2	12
C#CCOCCOCCOCCNc1nc(N2CCN(C(=O)CCCCCCCCCCNC(=O)[C@H]([C@@H](C)CC)n3cc(CCCCCN)nn3)CC2)nc(N2CCN(C(=O)CCCCCCCCCCNC(=O)[C@@H]([C@H](C)CC)n3cc(CCCCCN)nn3)CC2)n1	78	/	/
COc1ccc2cc(C(c3nnnn3C3CCCC3)N3CCc4ccccc4C3)c(=O)[nH]c2c1 (stereo unspecified)	72	/	/
COc1ccc(C(=O)c2c(C(F)(F)F)oc3c2C(=O)c2ccccc2C3=O)cc1	79	/	/
O=C1C=C(Nc2cccc3cccnc23)c2ccccc2C1=O	47	/	/
Cc1[nH]n(-c2ccccc2)c(=O)c1C(c1cccc([N+](=O)[O-])c1)c1c(C)[nH]n(-c2ccccc2)c1=O	64	/	/
O=C1C(Cl)=C(NCCN2CCCCC2)C(=O)c2ccccc21	68	/	/
C#CCOc1ccc(/C=C2/C(=O)N(c3cccc(C(=O)O)c3)N=C2C)cc1OC	43	/	/
CCc1ccccc1NC(=O)COC(=O)c1cccs1	-104*	12	9
C/C(=N\NC(=O)c1ccc(NS(=O)(=O)c2cccs2)cc1)c1ccc(Cl)cc1	-46*	1	14
Cc1ccc(N(CC(N)=O)C2SC(=O)N(C)C2=O)cc1 (stereo unspecified)	-488*	8	12
COc1ccc(/C=N/NC(=O)c2cc(=O)[nH]c3ccccc23)cc1OC	-544*	-15	7
Cc1ccc(NC2=C(NC(=O)c3ccccc3)C(=O)c3ccccc3C2=O)cc1Cl	67	/	/
SMILES	Apaf1 activ	Rh110 act interf	Apaf-1 act conf2
S=C(Nc1ccc(N2CCOCC2)cc1)Nc1ccc2nc(-c3ccco3)c(-c3ccco3)nc2c1	41	/	/
CCCCCCCCCCC[N+](C)(C)CC/C=C1/c2ccccc2Sc2ccc(Cl)cc21	75	/	/
CCCN(CC(=O)Nc1ccccc1C)C(=O)CCCOc1ccc(Br)cc1	53	/	/
O=C(Nc1cccc(CCc2ccccn2)c1)c1cc(F)c(F)cc1Cl	-109*	10	17
CCCCc1c(C)c(C#N)c2[nH]c3ccccc3n2c1=O	45	/	/
O=C1NC(=S)N/C1=C/c1cc2c(cc1[N+](=O)[O-])OCO2	88	/	/
Cc1cccc(NC(=O)CN(C)S(=O)(=O)c2cccc3cccnc23)c1C	-164*	6	3
CN(C)c1ccc(NC2=C(Cl)C(=O)c3ccccc3C2=O)cc1	43	/	/
O=C1C(SCCO)=C(SCCO)C(=O)c2ccccc21	97	/	/
COC(=O)CCC(=O)OC1(C)C(=O)C=C2C=C(C3CC3)N(C3CC3)C=C2C1=O (stereo unspecified)	54	/	/
CCN(CC)C(=O)[C@H]1CC(CC(=O)NCCCN(C)C)C(=O)N2CCc3c([nH]c4ccccc34)[C@]12C (stereo partly specified)	44	/	/
CN1CCN(c2ccc(S(=O)(=O)N3CCCCC3)cc2NC(=O)/C=C/c2ccc(Cl)c([N+](=O)[O-])c2)CC1	51	/	/
CCOC(=O)C1CCCN(C(=O)c2cc(S(=O)(=O)N3CCCCCC3)ccc2OC)C1 (stereo unspecified)	49	/	/
COc1ccc(C(CNC(=O)C2CC(=O)N(Cc3ccccc3)C2)N2CCCC2)cc1 (stereo unspecified)	61	/	/
COc1ccc2cc1Oc1ccc(cc1)C[C@H]1c3c(cc(OC)c4c3Oc3c(ccc5c3[C@H](C2)N(C)CC5)O4)CCN1C	59	/	/
Cc1cc(C)c(C(N)=O)c(Nc2cccc3ccccc23)n1	96	/	/
CC(=O)N(C)C1=C(N2CCOCC2)C(=O)c2ccccc2C1=O	65	/	/
O=C1CCc2ccc(OCCCCN3CCN(c4cccc(Cl)c4Cl)CC3)cc2N1	43	/	/
Oc1cc(NCCc2cccnc2)cc2cccnc12	56	/	/
Cn1c(=O)c2c(SCC(=O)NC3CCCC3)nc(CC(C)(C)C)nc2n(C)c1=O	-508*	0	8
CC1(c2ccccc2)NC(=O)N(NC(=O)CSc2n[nH]c(N)n2)C1=O (stereo unspecified)	-279*	1	2
COC(=O)c1ccc(/C=C2/SC(=S)N(CCCC(=O)Nc3ccc(O)cc3)C2=O)cc1	-67*	-1	-27
CCCCCCCCCCCCCCCC(O)C(N)CO (stereo unspecified)	80	/	/
COc1cc2oc3ccccc3c2cc1N(CC(=O)N1CCCCC1)S(=O)(=O)c1ccc(C)cc1	-236*	-8	16
FC(F)(F)c1ccc(CN2C[C@@H]3C(c4ccc(Cl)nc4)C4(c5cccnc5)CC3(C4)[C@H]2c2ccccc2)cc1 (stereo partly specified)	42	/	/
SMILES	Apaf1 activ	Rh110 act interf	Apaf-1 act conf2
CNC[C@H](Cc1ccccc1)NC[C@@H](Cc1cccc2ccccc12)NCCc1ccc(C)cc1	48	/	/
CCC(C)Sc1ccc(-c2nc3ccc(C)cn3c2NC2CCCCC2)cc1 (stereo unspecified)	41	/	/
COc1ccc(C(=O)c2ccc3oc(-c4ccc(OC)cc4)c(C#CCCO)c3c2)cc1	-65*	10	-16
O=c1cc(N/N=C/c2ccccc2)[nH]c(=O)[nH]1	68	/	/
CCOC(=O)c1c(C)n(-c2ccc(C)cc2)c2c(C(C(C)=O)C(=O)O)c(Br)c(O)c(O)c12 (stereo unspecified)	50	/	/
Clc1nc(Nc2ccc(N3CCOCC3)cc2)c2ccccc2n1	-393*	6	6
Cc1noc(NS(=O)(=O)c2ccc(N/C=C\C(=O)c3ccc(F)cc3)cc2)c1C	-111*	-3	21
COc1ccc(C(CNC(=O)c2cccc(NS(=O)(=O)c3ccc(Br)cc3)c2)N(C)C)cc1 (stereo unspecified)	-143*	7	11
COC(=O)c1cccnc1-n1c(=O)c2cccnc2n(Cc2cccc([N+](=O)[O-])c2)c1=O	-65*	-2	12
CCn1cc(C(=O)OCC(=O)OC2CC(C)CCC2C(C)C)c(=O)c2ccc(C)nc21 (stereo unspecified)	48	/	/

Assay outcomes deposited in PubChem BioAssay by Sanford-Burnham Center for Chemical Genomics.
